# Results: ChEMBL document CHEMBL2062365, “Suppressive effects of coumarins from Mammea siamensis on inducible nitric oxide synthase expression in RAW264.7 cells” (Bioorg Med Chem, 2012)
# Calls of active or inactive are those of the source. The calls are words filed in the database; no cut-off is given here.
# Experiments:
# RAW264.7 [1] = assay: Antiinflammatory activity in mouse RAW264.7 cells assessed as inhibition of LPS-induced NO production at 30 uM incubated for 10 mins prior to LPS-challenge measured after 18 hrs by Griess method relative to control; type: functional
# Summary of the method: (§1)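 RAW264.7 cells (DMEM, 10% FBS, 37 °C, 5% CO2) seeded at 2.5 × 10^5 cells/well. After 6 h, nonadherent cells were washed off. Adherent cells were exposed to test compound for 10 min, then to LPS (E. coli 055:B5, final 10 µg/mL) for 18 h. Supernatant nitrite was measured by Griess reaction. Inhibition % = (A−B)/(A−C)×100, with C as the no-LPS control. IC50 was read graphically; N = 4, mean ± SEM. CAPE was the reference.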
# RAW264.7 [2] = assay: Antiinflammatory activity in mouse RAW264.7 cells assessed as inhibition of LPS-induced NO production at 10 uM incubated for 10 mins prior to LPS-challenge measured after 18 hrs by Griess method relative to control; type: functional; summary of the method: as §1
# RAW264.7 [3] = assay: Antiinflammatory activity in mouse RAW264.7 cells assessed as inhibition of LPS-induced NO production incubated for 10 mins prior to LPS-challenge measured after 18 hrs by Griess method; type: functional, cell-based; summary of the method: as §1
# [4] = Cytotoxicity against mouse RAW264.7 cells assessed as cell viability at 30 uM after 18 hrs by MTT assay; type: cell-based; conditions: read-out: Activity
# Summary of the method: (§2)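 MTT viability assay. RAW264.7 cells seeded at 1.0 × 10^5 cells/well; after 6 h, nonadherent cells were washed off. Adherent cells were cultured with test compound for 18 h. MTT (5 mg/mL in PBS) was added for 2 h at 37 °C. Formazan was dissolved in isopropanol with 0.04 M HCl and OD read at 570 nm (reference 655 nm).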
# [5] = Cytotoxicity against mouse RAW264.7 cells assessed as cell viability at 3 uM after 18 hrs by MTT assay; type: cell-based; conditions: read-out: Activity; summary of the method: as §2
# [6] = Cytotoxicity against mouse RAW264.7 cells assessed as cell viability at 10 uM after 18 hrs by MTT assay; type: cell-based; conditions: read-out: Activity; summary of the method: as §2
# RAW264.7 [7] = assay: Antiinflammatory activity in mouse RAW264.7 cells assessed as inhibition of LPS-induced NO production at 3 uM incubated for 10 mins prior to LPS-challenge measured after 18 hrs by Griess method relative to control
# RAW264.7 [8] = assay: Antiinflammatory activity in mouse RAW264.7 cells assessed as inhibition of LPS-induced NO production at 1 uM incubated for 10 mins prior to LPS-challenge measured after 18 hrs by Griess method relative to control; type: functional; summary of the method: as §1
# RAW264.7 [9] = assay: Antiinflammatory activity in mouse RAW264.7 cells assessed as inhibition of LPS-induced NO production at 10 uM relative to control; type: functional; summary of the method: as §1
# RAW264.7 [10] = assay: Antiinflammatory activity in mouse RAW264.7 cells assessed as inhibition of LPS-induced NO production at 100 uM relative to control; type: functional; summary of the method: as §1
# RAW264.7 [11] = assay: Inhibition of SAPK/JNK phosphorylation in LPS-induced mouse RAW264.7 cells at 1 to 30 uM incubated for 10 mins prior to LPS-challenge measured after 30 mins by Western blot analysis; type: cell-based
# Summary of the method: (§3)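 RAW264.7 cells (5.0 × 10^6/well) adhered for 6 h. Compound was added for 10 min, then LPS (final 10 µg/mL) for 30 min. BCA-normalized lysates, 25 µg/lane, were run on 10% SDS–PAGE and transferred to PVDF. Phospho-proteins (p-JNK, p-p38, p-STAT1 Ser727) were blocked in Blocking One-P, others (NF-κB p65) in Blocking One. Primary antibodies 1:1000 for 1 h at rt; detection by ECL.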
# [12] = target: T1, Signal transducer and activator of transcription 1 (Mus musculus) (UniProt P42225); assay: Inhibition of STAT1 phosphorylation in LPS-induced mouse RAW264.7 cells incubated for 10 mins prior to LPS-challenge measured after 30 mins by Western blot analysis; type: cell-based; summary of the method: as §3
# T1 sequence (whole entry): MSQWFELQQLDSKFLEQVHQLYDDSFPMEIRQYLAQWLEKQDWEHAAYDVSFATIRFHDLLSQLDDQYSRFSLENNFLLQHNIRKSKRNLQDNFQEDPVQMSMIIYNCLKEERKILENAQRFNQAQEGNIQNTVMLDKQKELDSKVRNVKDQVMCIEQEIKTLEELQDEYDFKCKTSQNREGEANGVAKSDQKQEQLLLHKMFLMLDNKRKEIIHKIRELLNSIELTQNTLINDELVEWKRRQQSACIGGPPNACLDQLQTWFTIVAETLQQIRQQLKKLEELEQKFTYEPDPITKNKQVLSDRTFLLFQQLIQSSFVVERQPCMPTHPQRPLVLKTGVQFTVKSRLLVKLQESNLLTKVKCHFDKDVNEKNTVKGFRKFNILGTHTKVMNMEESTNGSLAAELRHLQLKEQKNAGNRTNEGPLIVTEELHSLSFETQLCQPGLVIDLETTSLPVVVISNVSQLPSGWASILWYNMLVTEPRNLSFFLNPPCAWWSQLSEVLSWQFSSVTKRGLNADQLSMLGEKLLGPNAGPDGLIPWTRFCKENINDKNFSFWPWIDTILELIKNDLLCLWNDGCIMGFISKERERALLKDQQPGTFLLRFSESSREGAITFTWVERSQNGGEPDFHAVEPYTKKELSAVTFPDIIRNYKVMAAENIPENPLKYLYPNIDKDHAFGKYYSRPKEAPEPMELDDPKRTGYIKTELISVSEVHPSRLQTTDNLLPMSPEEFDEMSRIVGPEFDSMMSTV
# RAW264.7 [13] = assay: Antiinflammatory activity in mouse RAW264.7 cells assessed as inhibition of LPS-induced iNOS expression at 1 to 30 uM incubated for 10 mins prior to LPS-challenge measured after 12 hrs by Western blot analysis; type: functional, cell-based
# Summary of the method: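 RAW264.7 cells (5.0 × 10^6/well, 6-well) adhered for 6 h. Compound was added for 10 min, then LPS (final 10 µg/mL) for 12 h. Lysates were sonicated and normalized by BCA. 50 µg protein/lane was run on 10% SDS–PAGE and transferred to PVDF. Blots were probed for iNOS and β-actin (primary 1:1000, HRP secondary 1:5000) and detected by ECL.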
# [14] = target: MAP kinase p38 (Mus musculus) (UniProt P47811+O08911+Q9WUI1+Q9Z1B7); assay: Inhibition of p38 phosphorylation in LPS-induced mouse RAW264.7 cells at 1 to 30 uM incubated for 10 mins prior to LPS-challenge measured after 30 mins by Western blot analysis; type: cell-based; summary of the method: as §3
Structure (SMILES),inhibition at 30 µM (RAW264.7 [1]),inhibition at 10 µM (RAW264.7 [2]),IC50 (RAW264.7 [3]),"viability at 18 h, 30 µM [4]","viability at 18 h, 3 µM [5]","viability at 18 h, 10 µM [6]",inhibition at 3 µM (RAW264.7 [7]),inhibition at 1 µM (RAW264.7 [8]),inhibition at 10 µM (RAW264.7 [9]),inhibition at 100 µM (RAW264.7 [10]),inhibition (RAW264.7 [11]),inhibition [12],inhibition (RAW264.7 [13]),inhibition [14]
CCCc1cc(=O)oc2c3c(c(C(=O)C(C)CC)c(O)c12)OC(C)(C)C=C3 (stereo not drawn),13.3%,10.6%,> 30 µM,,,,,,,,,,,
CCCC(=O)c1c2c(c3oc(=O)cc(CCC)c3c1O)C=CC(C)(C)O2,13.8%,9.9%,> 30 µM,,,,,,,,,,,
CCC(C)C(=O)c1c(O)c(CC=C(C)C)c(O)c2c([C@H](CC)OC(C)=O)cc(=O)oc12 (stereo partly drawn),89.1%,50.5%,7.9 µM,11%,55.3%,29.9%,24.2%,-1.5%,,,,,,
Nc1n[nH]c2nnc(-c3c(-c4ccccc4)nn4ccccc34)cc12,,,,,,,,,7.2%,,,,,
COc1cccc(-c2cc(=O)c3ccccc3o2)c1N,,,,,,,,,,-2.4%,,,,
CCC(C)C(=O)c1c2c(c3oc(=O)cc(-c4ccccc4)c3c1O)C=CC(C)(C)O2 (stereo not drawn),18.3%,12.9%,> 30 µM,,,,,,,,,,,
CCCC(=O)c1c2c(c3oc(=O)cc(-c4ccccc4)c3c1O)C=CC(C)(C)O2,14.3%,9.4%,> 30 µM,,,,,,,,,,,
O=C(/C=C/c1ccc(O)c(O)c1)OCCc1ccccc1 [CAFFEIC ACID PHENETHYL ESTER],100%,98.4%,3.8 µM,15.6%,,76.4%,45.7%,5.4%,,,,,,
CCCC(=O)c1c(O)c2c(c3c([C@@H](O)CC)cc(=O)oc13)OC(C)(C)C=C2 [DEACETYLMAMMEA E/BC CYCLO D],62.3%,33.1%,19.7 µM,107%,,,20.2%,15.1%,,,,,,
CCCC(=O)c1c(O)c(C/C=C(\C)CCC=C(C)C)c(O)c2c([C@@H](O)CC)cc(=O)oc12 [KAYEASSAMIN A],56.6%,29.7%,26.6 µM,82.4%,,,15%,5%,,,,,,
CCCC(=O)c1c(O)c(CC=C(C)C)c2oc(=O)cc([C@@H](O)CC)c2c1O [KAYEASSAMIN E],63.8%,67.1%,6.1 µM,42.2%,,42.8%,38.8%,38.7%,,,,,,
CCC(C)C(=O)c1c(O)c(CC=C(C)C)c2oc(=O)cc([C@@H](O)CC)c2c1O (stereo partly drawn) [KAYEASSAMIN F],63.1%,60.7%,6 µM,31.5%,,55.2%,41.3%,31.4%,,,,,,
CC[C@H](O)c1cc(=O)oc2c(CC=C(C)C)c(O)c(C(=O)CC(C)C)c(O)c12 [KAYEASSAMIN G],72.3%,81.5%,0.8 µM,83.7%,,,55.9%,51%,,,inactive,Dose-dependent effect,Active,inactive
CCCC(=O)c1c(O)c(CC=C(C)C)c2oc(=O)cc(-c3ccccc3)c2c1O [MAMMEA A/AC],67.6%,46.9%,13 µM,96.8%,,,14.2%,0.6%,,,,,,
CCCC(=O)c1c(O)c(C/C=C(\C)CCC=C(C)C)c(O)c2c([C@H](CC)OC(C)=O)cc(=O)oc12 [MAMMEASIN A],92%,88.1%,1.8 µM,10.2%,56.4%,24.1%,72.9%,27.5%,,,inactive,Dose-dependent effect,Active,inactive
CC[C@H](OC(C)=O)c1cc(=O)oc2c(C(=O)CC(C)C)c(O)c(C/C=C(\C)CCC=C(C)C)c(O)c12 [MAMMEASIN B],88.2%,64.7%,6.4 µM,13.6%,60.3%,20.2%,31.1%,0.6%,,,,,,
CC(C)=CCc1c(O)c(C(=O)C(C)C)c(O)c2c(-c3ccccc3)cc(=O)oc12 [MESUOL],103%,89.4%,1.3 µM,10.1%,57.2%,27.2%,83.4%,33.7%,,,inactive,Dose-dependent effect,Active,inactive
Oc1ccc(-c2nc(-c3ccncc3)c(-c3ccc(F)cc3)[nH]2)cc1 [SB-202190],70.2%,36.8%,16 µM,81.4%,,,,,,,,,,
CCC(C)C(=O)c1c(O)c(C/C=C(\C)CCC=C(C)C)c(O)c2c([C@H](CC)OC(C)=O)cc(=O)oc12 (stereo partly drawn) [SURANGIN B],91.1%,74.3%,5 µM,18.1%,67.1%,42.3%,35.7%,8.5%,,,,,,
CCC(C)C(=O)c1c(O)c(C/C=C(\C)CCC=C(C)C)c(O)c2c([C@@H](O)CC)cc(=O)oc12 (stereo partly drawn) [SURANGIN C],71.3%,56.7%,6.8 µM,42.9%,,61.7%,40.8%,18.1%,,,,,,
CC[C@H](O)c1cc(=O)oc2c(C(=O)CC(C)C)c(O)c(C/C=C(\C)CCC=C(C)C)c(O)c12 [SURANGIN D],74%,55.4%,6.2 µM,104%,,,41.1%,22.7%,,,,,,
